Data from ChEMBL document CHEMBL5303300, “EUbOPEN Chemogenomics Library - Multiplex” (2023).
Where “and” joins values, the source holds several entries; their conditions need not be identical. Identical values can stand only once.

System: HEK-293T
Assay: Multiplex assay against HEK293T
Format: toxicity, cell-based
Conditions: human, number of replicates 2
Outline: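 Imaging took place on a CQ1 microscope at 37°C and 5% CO2 once compound had been added to live cells stained at seeding with Hoechst33342, BioTracker Green Microtubule Cytoskeleton Dye, MitoTracker Red and Annexin V Alexa Fluor 680. CellPathfinder machine-learning gating classed cells as Hoechst high-intensity objects or normal cells, classed normal cells as having healthy, pyknosed or fragmented nuclei, and classed pyknosed cells as mitotic or apoptotic. Tubulin, mitochondrial-mass and membrane-permeability phenotypes are per cents of the healthy-nucleus cells.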

[1] = 12 h, 1 µM, compound concentration 1 uM
[2] = 12 h, 10 µM, compound concentration 10 uM
[3] = 24 h, 1 µM, compound concentration 1 uM
[4] = 24 h, 10 µM, compound concentration 10 uM
[5] = 48 h, 1 µM, compound concentration 1 uM
[6] = 48 h, 10 µM, compound concentration 10 uM

SMILES: C=CC(=O)Nc1cccc(C)c1Nc1ncc2cc(-c3c(Cl)c(OC)cc(OC)c3Cl)ccc2n1
- Population Apoptotic (%) [1]: 39% and 35%
- Population Fragmented Nuclei (%) [1]: 3%
- Population Healthy Nuclei (%) [1]: 87%
- Population Hoechst High Intensity Objects (%) [1]: 7% and 5%
- Population Membrane Permeable-Phenotype (%) [1]: 2% and 1%
- Population Mitochondria Different-Phenotype (%) [1]: 16% and 12%
- Population Mitotic Cells (%) [1]: 60% and 64%
- Population Normal (%) [1]: 92% and 94%
- Population Pyknosed Nuclei (%) [1]: 8% and 9%
- Population Tubulin-Different-Phenotype (%) [1]: 40% and 41%
- Total Cell Count [1]: 760 and 929
- Population Apoptotic (%) [2]: 71% and 67%
- Population Fragmented Nuclei (%) [2]: 4%
- Population Healthy Nuclei (%) [2]: 71% and 77%
- Population Hoechst High Intensity Objects (%) [2]: 20% and 14%
- Population Membrane Permeable-Phenotype (%) [2]: 2% and 3%
- Population Mitochondria Different-Phenotype (%) [2]: 42% and 39%
- Population Mitotic Cells (%) [2]: 28% and 32%
- Population Normal (%) [2]: 79% and 85%
- Population Pyknosed Nuclei (%) [2]: 24% and 18%
- Population Tubulin-Different-Phenotype (%) [2]: 55% and 47%
- Total Cell Count [2]: 374 and 381
- Population Apoptotic (%) [3]: 35% and 39%
- Population Fragmented Nuclei (%) [3]: 6% and 4%
- Population Healthy Nuclei (%) [3]: 85% and 88%
- Population Hoechst High Intensity Objects (%) [3]: 5% and 7%
- Population Membrane Permeable-Phenotype (%) [3]: 1% and 0%
- Population Mitochondria Different-Phenotype (%) [3]: 4% and 6%
- Population Mitotic Cells (%) [3]: 64% and 60%
- Population Normal (%) [3]: 94% and 92%
- Population Pyknosed Nuclei (%) [3]: 7%
- Population Tubulin-Different-Phenotype (%) [3]: 26% and 25%
- Total Cell Count [3]: 1252 and 1297
- Population Apoptotic (%) [4]: 70% and 60%
- Population Fragmented Nuclei (%) [4]: 5% and 3%
- Population Healthy Nuclei (%) [4]: 71% and 77%
- Population Hoechst High Intensity Objects (%) [4]: 17% and 11%
- Population Membrane Permeable-Phenotype (%) [4]: 2% and 0%
- Population Mitochondria Different-Phenotype (%) [4]: 32% and 24%
- Population Mitotic Cells (%) [4]: 29% and 40%
- Population Normal (%) [4]: 83% and 88%
- Population Pyknosed Nuclei (%) [4]: 23% and 18%
- Population Tubulin-Different-Phenotype (%) [4]: 32% and 29%
- Total Cell Count [4]: 453 and 428
- Population Apoptotic (%) [5]: 12%
- Population Fragmented Nuclei (%) [5]: 12% and 9%
- Population Healthy Nuclei (%) [5]: 84% and 87%
- Population Hoechst High Intensity Objects (%) [5]: 8% and 11%
- Population Membrane Permeable-Phenotype (%) [5]: 5% and 2%
- Population Mitochondria Different-Phenotype (%) [5]: 0% and 1%
- Population Mitotic Cells (%) [5]: 87%
- Population Normal (%) [5]: 91% and 88%
- Population Pyknosed Nuclei (%) [5]: 2% and 3%
- Population Tubulin-Different-Phenotype (%) [5]: 10% and 15%
- Total Cell Count [5]: 3082 and 2641
- Population Apoptotic (%) [6]: 50% and 52%
- Population Fragmented Nuclei (%) [6]: 5% and 3%
- Population Healthy Nuclei (%) [6]: 84% and 85%
- Population Hoechst High Intensity Objects (%) [6]: 11% and 8%
- Population Membrane Permeable-Phenotype (%) [6]: 1%
- Population Mitochondria Different-Phenotype (%) [6]: 8% and 9%
- Population Mitotic Cells (%) [6]: 50% and 47%
- Population Normal (%) [6]: 88% and 91%
- Population Pyknosed Nuclei (%) [6]: 9% and 11%
- Population Tubulin-Different-Phenotype (%) [6]: 12%
- Total Cell Count [6]: 751 and 603
